Results on 24 compounds are retold here after ChEMBL document CHEMBL2169868, “Flavone-based novel antidiabetic and antidyslipidemic agents” (J Med Chem, 2012).

Active and inactive are the calls of the source. The calls are words filed in the database; no cut-off is given here.

Common to all, as to assay type: functional
Common to all, as to parameters: scale not given: the % may be the effect or the level left

The subject of test [1] is Rattus norvegicus. As to the kind of experiment: Antihyperlipidemic activity in Triton-induced dyslipidemic Wistar rat model assessed as reduction in phospholipid level at 100 mg/kg, po. In a few lines: (§1)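 Male Wistar rats, 8−10 weeks, about 160 g, fed normal pellet diet. Triton X-100 given at 400 mg/kg ip; compound given orally in 1% gum acacia. Retro-orbital blood taken 18 h after Triton and serum separated at 1500g for 10 min. TG and cholesterol measured by kit. Mean % change versus dyslipidemic control, 5 animals.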

For test [2], the system named is Rattus norvegicus. As to the kind of experiment: Antihyperlipidemic activity in Triton-induced dyslipidemic Wistar rat model assessed as reduction in cholesterol level at 100 mg/kg, po. In a few lines: as §1
Test [3] has as its system Rattus norvegicus. As to the kind of experiment: Antihyperlipidemic activity in Triton-induced dyslipidemic Wistar rat model assessed as reduction in triglyceride level at 100 mg/kg, po. In a few lines:
as §1

Test [4] deals with Rattus norvegicus. As to the kind of experiment: Antidiabetic activity in sucrose loaded Wistar rat model assessed as reduction in glucose levels at 100 mg/kg, po.
For test [5], the system named is Rattus norvegicus. As to the kind of experiment: Antidiabetic activity in sucrose challenged streptozotocin-induced diabetic Sprague-Dawley rat model assessed as reduction in glucose levels at 100 mg/kg, po measured after 5 hrs.
The subject of test [6] is Rattus norvegicus. As to the kind of experiment: Antidiabetic activity in sucrose challenged streptozotocin-induced diabetic Sprague-Dawley rat model assessed as reduction in glucose levels at 100 mg/kg, po measured after 24 hrs.

For `Cc1ccccc1COc1cc(OCc2ccccc2C)cc(-c2cc(=O)c3ccc(OCC(O)CNC(C)(C)C)cc3o2)c1` (configuration not stated), the Activity with Rattus norvegicus [1] is on record as 12.6%; with Rattus norvegicus [2], 22.3%; with Rattus norvegicus [3], 28.2%; in the test with Rattus norvegicus [4], 39.1%; with Rattus norvegicus [5] it was 23.2%; with Rattus norvegicus [6], 17.2%.

Turning to `CC(C)(C)NCC(O)COc1ccc2oc(-c3ccc(O)c(O)c3)cc(=O)c2c1` (configuration not stated), the Activity with Rattus norvegicus [1] amounted to 23%; in the test on Rattus norvegicus [2], 24%; in the test with Rattus norvegicus [3], 25%. The result in the test with Rattus norvegicus [5] and with Rattus norvegicus [6] was inactive.

On to `CC(C)NCC(O)COc1ccc2c(=O)cc(-c3cc(OCc4ccccc4Cl)cc(OCc4ccccc4Cl)c3)oc2c1` (configuration not stated), for which the Activity in the test with Rattus norvegicus [1] came out at 20.2%; in the test with Rattus norvegicus [2] it was 12.1%; in the test on Rattus norvegicus [3], 30.2%; with Rattus norvegicus [4], 12.6%; with Rattus norvegicus [5], 6.83%. Besides, in the test with Rattus norvegicus [6], the result was inactive.

In the case of `Cc1ccccc1COc1cc(OCc2ccccc2C)cc(-c2cc(=O)c3ccc(OCC(O)CNC(C)C)cc3o2)c1` (configuration not stated), the Activity in the test on Rattus norvegicus [1] was determined as 24.1%; with Rattus norvegicus [2], 13.5%; in the test on Rattus norvegicus [3], 26.2%; in the test on Rattus norvegicus [4], 4.65%.

For `CC(C)NCC(O)COc1ccc2c(=O)cc(-c3ccc(O)c(O)c3)oc2c1` (configuration not stated), the Activity worked out at 13% with Rattus norvegicus [1], 15% in the test with Rattus norvegicus [2] and 19% in the test with Rattus norvegicus [3]. Also, the result in the test with Rattus norvegicus [4] was inactive.

As to `CN(C)C(=N)NC(=N)N` [METFORMIN], the Activity with Rattus norvegicus [1] came out at 6.2%; in the test with Rattus norvegicus [2], 4.2%; in the test with Rattus norvegicus [3], 5.9%; in the test on Rattus norvegicus [4], 22.1%; in the test on Rattus norvegicus [5] it was 24.3%; in the test with Rattus norvegicus [6], 19.4%.

Regarding `CC(C)(C)NCC(O)COc1ccc2c(=O)cc(-c3cc(OCc4cc(Cl)cc(Cl)c4)cc(OCc4cc(Cl)cc(Cl)c4)c3)oc2c1` (configuration not stated), the Activity in the test on Rattus norvegicus [1] came out at 12.2%; in the test with Rattus norvegicus [2], 8.93%; in the test on Rattus norvegicus [3], 11.3%; in the test with Rattus norvegicus [4], 25.9%; in the test on Rattus norvegicus [5], 14.2%. In addition, in the test on Rattus norvegicus [6], the result was inactive.

For `Cc1ccc(COc2cc(OCc3ccc(C)cc3)cc(-c3cc(=O)c4ccc(OCC(O)CN(C(C)C)C(C)C)cc4o3)c2)cc1` (configuration not stated), the Activity in the test with Rattus norvegicus [1] came out at 4.67%; in the test with Rattus norvegicus [2], 10.1%; with Rattus norvegicus [3], 12.1%; in the test with Rattus norvegicus [4] it was 15.7%; in the test with Rattus norvegicus [5] it was 12.2%. Further, the result in the test on Rattus norvegicus [6] was inactive.

Consider `COc1cc(-c2cc(=O)c3ccc(OCC(O)CN4CCN(c5ccccc5)CC4)cc3o2)cc(OC)c1OC` (configuration not stated), for which the Activity in the test on Rattus norvegicus [1] was determined as 8%; in the test with Rattus norvegicus [2], 19%; in the test with Rattus norvegicus [3], 23%; in the test on Rattus norvegicus [5] it was 2.36%; in the test with Rattus norvegicus [6], 0.24%.

Regarding `CC(C)(C)NCC(O)COc1ccc2c(=O)cc(-c3cc(O)cc(O)c3)oc2c1` (configuration not stated), the Activity with Rattus norvegicus [1] was determined as 4%; with Rattus norvegicus [2], 17%; in the test on Rattus norvegicus [3] it was 16%.

As to `CC(C)NCC(O)COc1ccc2c(=O)cc(-c3cc(OCc4ccccc4)cc(OCc4ccccc4)c3)oc2c1` (configuration not stated), the Activity came out at 8% in the test on Rattus norvegicus [1]; 13% with Rattus norvegicus [2]; 11% in the test with Rattus norvegicus [3]; 7.86% with Rattus norvegicus [5]; 2.23% in the test on Rattus norvegicus [6]. In the test with Rattus norvegicus [4], the result was inactive.

`COc1ccc(-c2cc(=O)c3ccc(OCC(O)CNC(C)C)cc3o2)cc1OC` (configuration not stated): the Activity came out at 23.9% in the test on Rattus norvegicus [4], 13.8% with Rattus norvegicus [5] and 6.83% in the test with Rattus norvegicus [6].

For `COc1cc(OC)cc(-c2cc(=O)c3ccc(OCC(O)CNC(C)(C)C)cc3o2)c1` (configuration not stated), the Activity in the test on Rattus norvegicus [1] came out at 19%; in the test with Rattus norvegicus [2] it was 21%; in the test on Rattus norvegicus [3] it was 17%; in the test on Rattus norvegicus [5] it was 4.86%; with Rattus norvegicus [6], 2.36%. The outcome in the test on Rattus norvegicus [4] was inactive.

`COc1cc(-c2cc(=O)c3ccc(OCC(O)CNC(C)C)cc3o2)cc(OC)c1OC` (configuration not stated): the Activity with Rattus norvegicus [1] stood at 16%; in the test with Rattus norvegicus [2] it was 18%; with Rattus norvegicus [3], 19%; with Rattus norvegicus [4] it was 20.7%.

For the compound `COc1ccc(-c2cc(=O)c3ccc(OCC(O)CN4CCN(c5ccccc5)CC4)cc3o2)cc1OC` (configuration not stated), the Activity with Rattus norvegicus [1] turned out to be 22%; in the test with Rattus norvegicus [2], 23%; in the test with Rattus norvegicus [3], 19%; in the test with Rattus norvegicus [5] it was 4.35%; in the test with Rattus norvegicus [6], 2.34%.

Take `CC(C)(C)NCC(O)COc1ccc2oc(-c3ccc(OCc4ccccc4)c(OCc4ccccc4)c3)cc(=O)c2c1` (configuration not stated): the Activity was found to be 12% with Rattus norvegicus [1]; 21% in the test with Rattus norvegicus [2]; 17% in the test with Rattus norvegicus [3]; 21.8% in the test on Rattus norvegicus [4]; 0.36% in the test on Rattus norvegicus [6].

As for `CC(C)(C)NCC(O)COc1ccc2c(=O)cc(-c3cc(OCc4ccccc4Cl)cc(OCc4ccccc4Cl)c3)oc2c1` (configuration not stated), the Activity turned out to be 11.3% with Rattus norvegicus [1]; 12.5% in the test with Rattus norvegicus [2]; 18.7% in the test on Rattus norvegicus [3]; 14.8% in the test with Rattus norvegicus [4]; 7.48% in the test on Rattus norvegicus [5]. Besides, the result with Rattus norvegicus [6] was inactive.

As to `CC(C)(C)NCC(O)COc1ccc2c(=O)cc(-c3ccc(OCc4ccccc4)c(OCc4ccccc4)c3)oc2c1` (configuration not stated), the Activity is recorded as 12% in the test on Rattus norvegicus [1]; 23% in the test with Rattus norvegicus [2]; 16% in the test with Rattus norvegicus [3]; 15.9% with Rattus norvegicus [4]; 11.8% in the test with Rattus norvegicus [5]; 0.89% with Rattus norvegicus [6].

Regarding `CC(C)(C)NCC(O)COc1ccc2c(=O)cc(-c3ccc(O)c(O)c3)oc2c1` (configuration not stated), the Activity with Rattus norvegicus [1] was 23%; in the test with Rattus norvegicus [2] it was 21%; in the test with Rattus norvegicus [3], 25%. Further, the result in the test on Rattus norvegicus [4] was inactive.

`COc1cc(-c2cc(=O)c3ccc(OCC(O)CNC(C)(C)C)cc3o2)cc(OC)c1OC` (configuration not stated): the Activity is reported as 26% with Rattus norvegicus [1], 24% with Rattus norvegicus [2] and 28% with Rattus norvegicus [3]. In the test on Rattus norvegicus [4], the outcome was inactive.

Consider `COc1cc(OC)cc(-c2cc(=O)c3ccc(OCC(O)CN4CCN(c5ccccc5)CC4)cc3o2)c1` (configuration not stated), for which the Activity in the test with Rattus norvegicus [1] stood at 12.8%; in the test on Rattus norvegicus [2], 14.3%; in the test on Rattus norvegicus [3], 17.3%. Further, the result in the test with Rattus norvegicus [4] was inactive.

As for `O=c1cc(-c2cc(OCc3ccccc3)cc(OCc3ccccc3)c2)oc2cc(OCC(O)CN3CCN(c4ccccc4)CC3)ccc12` (configuration not stated), the Activity in the test on Rattus norvegicus [1] was 21%; with Rattus norvegicus [2], 24%; with Rattus norvegicus [3] it was 17%; with Rattus norvegicus [5], 14.3%.

On to `COc1cc(OC)cc(-c2cc(=O)c3ccc(OCC(O)CNC(C)C)cc3o2)c1` (configuration not stated), for which the Activity is recorded as 21% in the test on Rattus norvegicus [1], 17% in the test with Rattus norvegicus [2] and 24% in the test with Rattus norvegicus [3]. The result in the test with Rattus norvegicus [5] and in the test with Rattus norvegicus [6] was inactive.

In the case of `Cc1ccc(COc2cc(OCc3ccc(C)cc3)cc(-c3cc(=O)c4ccc(OCC(O)CNC(C)(C)C)cc4o3)c2)cc1` (configuration not stated), the Activity in the test with Rattus norvegicus [1] came to 16.2%; with Rattus norvegicus [2], 11.2%; in the test on Rattus norvegicus [3] it was 12.8%; in the test with Rattus norvegicus [4], 13.6%.
